# Bioassay records: PubChem BioAssay, several laboratories
# Sampled rows, rich in hits. Any-hit rate of the full collection: about 1.2%.
# CaV13 ICDI inh: Disruptors of the CACNA1D IQ motif to Ca2+-dependent inactivation inhibitor domain association, primary screening, Förster resonance energy transfer in intact living …. HEK cells, CFP/YFP FRET ICDI-IQ, plate reader, 10 min; percent FRET-ratio fall versus neutral wells. inhibition, % at 12.3 µM. hit rate 0.098% among 340,000;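 active means mean replicate inhibition of at least 30% and at least 1% of replicates passing that level; inconclusive means only one of the two criteria is met; inactive means neither criterion is met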;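 further: 0% = median of the neutral control wells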
# Runt-SMMHC FRET: blocks binding of human RUNX1 Runt domain to CBFb-SMMHC; Q01196+Q13951; Cerulean-Runt/Venus-CBFb-SMMHC FRET ratio 530/480, 1 h; inhibition, % at 20 µM; hit rate 0.74% among 220,000;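 active means mean inhibition across duplicate retests at 20 µM reaching about 50%, limit read from the data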;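 further: 0% = DMSO wells and 100% = wells with excess untagged CBFb-SMMHC; inhibitors lower the FRET ratio by blocking Runt binding to CBFb-SMMHC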
# Target sequence (Q01196 whole entry, looked up, the tested form may be a part): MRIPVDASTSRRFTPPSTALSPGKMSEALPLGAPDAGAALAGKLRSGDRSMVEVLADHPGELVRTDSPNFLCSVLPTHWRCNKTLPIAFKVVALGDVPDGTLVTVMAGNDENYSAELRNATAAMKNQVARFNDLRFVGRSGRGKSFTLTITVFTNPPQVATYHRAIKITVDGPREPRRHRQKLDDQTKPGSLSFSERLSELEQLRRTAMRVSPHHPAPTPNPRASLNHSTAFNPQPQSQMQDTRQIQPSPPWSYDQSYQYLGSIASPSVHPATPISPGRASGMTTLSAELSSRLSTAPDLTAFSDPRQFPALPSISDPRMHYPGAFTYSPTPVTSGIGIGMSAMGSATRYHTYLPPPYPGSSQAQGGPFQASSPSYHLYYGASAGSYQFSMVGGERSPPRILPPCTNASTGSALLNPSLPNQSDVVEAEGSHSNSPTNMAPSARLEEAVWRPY
# Target sequence (Q13951 whole entry, looked up, the tested form may be a part): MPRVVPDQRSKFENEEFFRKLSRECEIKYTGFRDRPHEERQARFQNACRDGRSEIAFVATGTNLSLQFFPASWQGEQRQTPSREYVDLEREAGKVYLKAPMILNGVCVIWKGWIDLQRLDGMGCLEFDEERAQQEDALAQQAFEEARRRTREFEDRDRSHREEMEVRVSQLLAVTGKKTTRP
# Runt-CBFb FRET: Runt domain-CBFb interaction inhibition. AID 1496. hit rate 0.46% among 220,000. Cerulean-Runt/Venus-CBFb FRET ratio 530/480, 1 h. inhibition, % at 20 µM;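 active means inhibition over about 50% at 20 µM in the single-dose screen, limit read from the data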;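 further: 0% = DMSO wells and 100% = excess unlabeled CBFb competitor control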
#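 Measured by: fluorescence energy transfer, 422 nm excitation, 530/480 nm emission; test system: Cerulean-tagged RUNX1 Runt domain (FRET donor) fusion protein; buffer or medium: Tris pH 7.5 buffer with BSA; compound: one dose, 20 µM compound, 1% DMSO; times: two 1 h room-temperature incubations shielded from light; benchmarks: unlabeled CBFb 5 µM, positive control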
# RanGTP-Imp inh: disruptors of Ran-importin-beta complex formation – biochemical, FRET, CFP-Ran, YFP-importin-beta, homogeneous, primary screen; hit rate 1.1% among 300,000; AID 2216; inhibition, % (no concentration beside the values); cell-free CFP-Ran/YFP-importin-beta FRET ratio;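 active means more than half of the replicate wells show a fall in the fluorescence ratio signal beyond about 16%, limit read from the data, passing the limit was not always enough; inconclusive means exactly half of the replicate wells pass the set limit; inactive means fewer than half of replicates pass the limit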;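 further: 0% = DMSO wells and 100% = Ran loaded with GDP instead of GTP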
# Numbers without * were called inactive; ? = inconclusive; / = not tested or not shown; + = active, no number.
SMILES,CaV13 ICDI inh,Runt-SMMHC FRET,Runt-CBFb FRET,RanGTP-Imp inh
Cc1ccc2nc3c(cc(C(=O)NC4CCCC4)c(=N)n3C3CCCCC3)c(=O)n2c1,14,/,/,182*
CCc1ccc(/C=C2\Oc3cc(OS(C)(=O)=O)ccc3C2=O)cc1,-2,-6,-8,3
CCCn1c(SC(C(=O)Nc2cccc(OC)c2)c2ccccc2)nc2ccccc2c1=O (centres undefined),-6,1,1,3
COc1ccc(C)cc1S(=O)(=O)Nc1ccncc1,-20,-4,1,14*
CCOc1cc(C2C(C#N)=C(N)Oc3cc(N)ccc32)ccc1O (centres undefined),-18,/,/,69*
CCCn1c(NCc2cc(C)ccc2O)nc2ccccc21,-5,0,2,28*
N#CC1=C(N)Oc2cc(N)ccc2C1c1ccsc1 (centres undefined),-5,23,23,33*
Cc1c(Cl)sn(-c2ccc(Cl)cc2)c1=O,-6,53*,29,/
Cc1cc(C)c2c(=O)n(CC(=O)Nc3cccc(F)c3)sc2n1,-2,65*,-8,0
CCN(CC)c1ccc2cc(C(=O)NNC(=O)c3ccc(S(=O)(=O)N4CCCCC4)cc3)c(=O)oc2c1,-3,63*,66*,119*
O=C(O)CN1C(=O)C2C3CC(C2C1=O)C1C(c2ccc(Cl)cc2)c2sc(=O)[nH]c2SC31 (centres undefined),-5,27,42,73*
O=[N+]([O-])c1ccccc1S(=O)(=O)Nc1ccc(-c2ccc3nncn3n2)cc1,-6,/,/,3
O=C(COC(=O)c1cnccn1)NC1CCCc2ccccc21 (centres undefined),-20,/,/,/
Cc1cccn2c(=O)c3cc(C(=O)NCCN4CCOCC4)n(Cc4ccccc4)c3nc12,/,6,2,/
CC1(C(=O)Nc2ccc(Cl)c(Cl)c2)CCN1Cc1cc2ccccc2o1 (centres undefined),-6,/,/,/
CCOC(=O)CC(=O)CSc1nc2c(cc1C#N)CCCCCC2,-4,50*,40,14
Cc1ccc(CN2CCC(n3nccc3NC(=O)C3CCOC3)CC2)cc1 (centres undefined),-3,/,/,-9
CC1CCN(Cc2ccc(NC(=O)CC3Oc4ccccc4NC3=O)cc2)CC1 (centres undefined),52*,1,0,0
CC(C)N1CCc2c(sc(NC(=O)c3ccc(S(=O)(=O)N4CCOCC4)cc3)c2C#N)C1,/,29,15,43*
O=C(CCc1nc2ccccc2c(=O)[nH]1)N1CCN(S(=O)(=O)c2cc(Cl)ccc2Cl)CC1,-2,/,/,/
CC(C)N1CCc2c(sc(NC(=O)c3ccc(S(=O)(=O)N4CCc5ccccc54)cc3)c2C(N)=O)C1,/,26,-14,90*
CC(=O)Nc1sc(C)c(C)c1CN1CCN(Cc2ccccc2)CC1,-6,-1,1,-3
CCn1nc(NC(=O)c2ccco2)c2cc3cc(C)ccc3nc21,-6,84*,39,54*
COc1ccc(-n2c(O)c(C=Nc3ccccc3)c3ccccc3c2=O)cc1,-30,90*,7,?
COc1ccc(-c2cc(=O)oc3cc(O)ccc23)cc1,-17,/,/,-2
SMILES,CaV13 ICDI inh,Runt-SMMHC FRET,Runt-CBFb FRET,RanGTP-Imp inh
Cc1c(C)c2cc(Cl)c(O)c(CN3CCN(C)CC3)c2oc1=O,-4,127*,96*,-1
CC(=NNc1cc(C)c2ccccc2n1)c1ccccn1,-12,/,/,/
O=C(O)/C(=C\c1ccc(Cl)cc1)c1ccc(S(=O)(=O)N2CCCC2)s1,-4,/,/,/
Cc1cc(C)c(S(=O)(=O)Nc2cnc3ccccc3c2)c(C)c1,-3,/,/,?
Cc1ccc2nc(N3CCN(C=O)CC3)nc(-c3ccccc3)c2c1,0,88*,14,54*
CCCCC(=O)Nc1ccc(NC(=O)c2cnccn2)cn1,-6,-1,1,172*
COc1ccc2nc(N3CCC(O)CC3)c(C#N)cc2c1,-9,75*,42,51*
CCCCOCCCNC(=O)CC(C)c1ccccc1 (centres undefined),-5,-3,-2,1
CCN(CC)c1ccc2c(C)c(-c3ccc(N)cc3)c(=O)oc2c1,/,64*,48,136*
CCCc1cc(=O)[nH]c(SCC(=O)NCc2ccc3c(c2)OCO3)n1,-4,/,/,3
Cc1ccccc1C(C)NC(=O)COC(=O)Cn1cc(C(F)(F)F)ccc1=O (centres undefined),-2,/,/,/
COC1CCCN(C(=O)c2cccc(OC3CCN(S(=O)(=O)N(C)C)CC3)c2)C1 (centres undefined),-2,/,/,6
CCOC(=O)/C(C#N)=C1/C=C(C)c2ccccc2N1,-5,91*,44,4
C=CCN1C(=S)CC(c2ccccc2)=Nc2ccccc21,63*,/,/,4
Cc1ccc(C(=O)NNC(=O)c2ccc(S(=O)(=O)N3CCCCC3)cc2)cc1,-3,/,/,/
CCOC(=O)c1oc2cc(O)ccc2c(=O)c1-c1ccc(OC)cc1,/,4,0,0
COc1ccc(CNC(=O)c2cc3cc(OC)ccc3oc2=O)cc1,6,/,/,7
Cc1ccc(-c2cc(-c3ccccc3)nc(NN)n2)cc1,-2,/,/,4
COC(=O)[C@H]1[C@H]2C[C@H]3c4[nH]c5ccccc5c4CCN3C[C@H]2CC[C@@H]1O,-5,/,/,43*
Cc1cc(=O)n2c3ccccc3n(CC(O)CN3CCOCC3)c2c1C#N (centres undefined),5,1,-1,130*
O=Cc1coc2c(ccc3ccccc32)c1=O,/,/,/,37*
CCN1CC=C2C(C#N)=C(N)C(C#N)(C#N)C(c3cc(Cl)ccc3Cl)C2C1 (centres undefined),-5,65*,73*,56*
COc1cccc(-c2cc(C(F)(F)F)c(C#N)c(=O)[nH]2)c1,-2,16,5,-3
Cc1cc(NC(=O)CSc2nnc(C3CC3)n2N)c([N+](=O)[O-])cc1C,-5,1,2,2
CCOC(=O)Cc1csc(NC(=O)CCN2C(=O)c3ccccc3C2=O)n1,/,0,-2,-4
SMILES,CaV13 ICDI inh,Runt-SMMHC FRET,Runt-CBFb FRET,RanGTP-Imp inh
O=C1CCc2cc(S(=O)(=O)NC(Cc3ccccc3)C(=O)NCCC3=CCCCC3)ccc2N1 (centres undefined),66*,4,0,0
CCCCCCc1cc2cc(-c3nnc(-c4ccccc4O)o3)c(=O)oc2cc1O,4,38,11,159*
O=C(NCCCN1CCOCC1)c1ccc(CNS(=O)(=O)c2ccc(F)cc2)cc1,-9,-3,1,10
O=C(CC1S/C(=N/N=C/c2c[nH]c3ccccc23)NC1=O)Nc1ccccc1 (centres undefined),-3,-3,-1,-2
CCc1cc2c(=O)nc3n(c2s1)Cc1ccccc1/C3=C(/O)c1ccccc1Cl,-11,57*,-46,-61
CC1(C)CC(=O)C=C(Nc2ccc(F)cc2)C1,-8,-5,1,27*
CCN1CCN(c2nc3ccccc3nc2C(C#N)C(=O)OCc2ccccc2)CC1 (centres undefined),-6,47,26,20*
